Test results as given in ChEMBL document CHEMBL4811269, “Design, synthesis and antibacterial evaluation of novel C-11, C-9 or C-2'-substituted 3-O-descladinosyl-3-ketoclarithromycin derivatives” (Bioorg Med Chem Lett, 2021).
In brackets after ≈: the same amount, converted by molar mass.

Columns and labels:
Staphylococcus aureus [1] = assay: Antibacterial activity against erythromycin-susceptible Staphylococcus aureus ATCC 25923 by broth microdilution method; format: functional
How it was run: (§1)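 MIC determined by standard broth microdilution per NCCLS recommendations, read as minimal inhibitory concentration in µg/mL. Standard ATCC strains tested alongside the other panel strains, with clarithromycin and azithromycin as reference agents.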

Staphylococcus aureus [2] = assay: Antibacterial activity against methicillin-resistant Staphylococcus aureus ATCC 43300 by broth microdilution method; format: functional
How it was run: (§2)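 MIC by standard NCCLS broth microdilution against resistant S. aureus strains, reported in µg/mL. Clarithromycin and azithromycin were run alongside as references.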

Staphylococcus aureus [3] = assay: Antibacterial activity against penicillin-resistant Staphylococcus aureus ATCC 31007 by broth microdilution method; format: functional; how it was run: as §2
Bacillus subtilis = assay: Antibacterial activity against penicillin-susceptible Bacillus subtilis ATCC9372 by broth microdilution method; format: functional; how it was run: as §1
Pseudomonas aeruginosa = assay: Antibacterial activity against penicillin-susceptible Pseudomonas aeruginosa ATCC 27853 by broth microdilution method; format: functional; how it was run: as §1
Streptococcus pneumoniae [4] = assay: Antibacterial activity against erythromycin-resistant Streptococcus pneumoniae AB11 by broth microdilution method; format: functional
How it was run: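 MIC by standard NCCLS broth microdilution, reported in µg/mL. The strain expresses the ermB and mefA genes. Clarithromycin and azithromycin were run alongside as references.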

Streptococcus pyogenes = assay: Antibacterial activity against erythromycin-resistant Streptococcus pyogenes R1 by broth microdilution method; format: functional
How it was run: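 MIC by standard NCCLS broth microdilution, reported in µg/mL. The strain is a clinically isolated erythromycin-resistant strain. Clarithromycin and azithromycin were run alongside as references.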

Streptococcus pneumoniae [5] = assay: Antibacterial activity against erythromycin-resistant Streptococcus pneumoniae B1 by broth microdilution method; format: functional
How it was run: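 MIC by standard NCCLS broth microdilution, reported in µg/mL. The strain expresses the ermB gene. Clarithromycin and azithromycin were run alongside as references.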

[6] = Chemical stability of the compound in pH 7.4 phosphate solution after 24 hrs by HPLC analysis; format: physicochemical; conditions: buffer, pH 7.4, 24 h
How it was run: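 Compound held in phosphate solution (pH = 7.4) at 25 °C and monitored by HPLC over 24 h. Stability judged from change in peak area.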

SMILES	MIC (Staphylococcus aureus [1]) [µg/mL]	MIC (Staphylococcus aureus [2]) [µg/mL]	MIC (Staphylococcus aureus [3]) [µg/mL]	MIC (Bacillus subtilis) [µg/mL]	MIC (Pseudomonas aeruginosa) [µg/mL]	MIC (Streptococcus pneumoniae [4]) [µg/mL]	MIC (Streptococcus pyogenes) [µg/mL]	MIC (Streptococcus pneumoniae [5]) [µg/mL]	Stabilty [6]
CCCc1ccc(C(=O)O[C@@H]2[C@H](C)CN(C)CCOC(=O)[C@H](C)C(=O)[C@H](C)[C@@H](O[C@@H]3O[C@H](C)C[C@H](N(C)C)[C@H]3OC(=O)c3ccc(CCC)cc3)[C@](C)(OC)C[C@H]2C)cc1	64 (≈ 76.5 µM)	> 256	> 256	> 128	> 128	> 256	> 256	> 256	–
CO[C@]1(C)C[C@@H](C)[C@H](OC(=O)c2ccc(Br)cc2)[C@H](C)CN(C)CCOC(=O)[C@H](C)C(=O)[C@H](C)[C@H]1O[C@@H]1O[C@H](C)C[C@H](N(C)C)[C@H]1OC(=O)c1ccc(Br)cc1	128 (≈ 141 µM)	> 256	> 256	> 128	> 128	> 256	> 256	> 256	–
CO[C@]1(C)C[C@@H](C)[C@H](OC(=O)c2ccccc2)[C@H](C)CN(C)CCOC(=O)[C@H](C)C(=O)[C@H](C)[C@H]1O[C@@H]1O[C@H](C)C[C@H](N(C)C)[C@H]1OC(=O)c1ccccc1	128 (≈ 170 µM)	> 256	> 256	> 128	> 128	> 256	> 256	> 256	Stable
COc1cccc(C(=O)O[C@@H]2[C@H](C)CN(C)CCOC(=O)[C@H](C)C(=O)[C@H](C)[C@@H](O[C@@H]3O[C@H](C)C[C@H](N(C)C)[C@H]3OC(=O)c3cccc(OC)c3)[C@](C)(OC)C[C@H]2C)c1	128 (≈ 157 µM)	> 256	> 256	> 128	> 128	> 256	> 256	> 256	–
CO[C@]1(C)C[C@@H](C)[C@H](OC(=O)c2cccc(Br)c2)[C@H](C)CN(C)CCOC(=O)[C@H](C)C(=O)[C@H](C)[C@H]1O[C@@H]1O[C@H](C)C[C@H](N(C)C)[C@H]1OC(=O)c1cccc(Br)c1	64 (≈ 70.3 µM)	> 256	> 256	> 128	> 128	> 256	> 256	> 256	–
CO[C@]1(C)C[C@@H](C)[C@H](OC(=O)c2cc(Cl)cc(Cl)c2)[C@H](C)CN(C)CCOC(=O)[C@H](C)C(=O)[C@H](C)[C@H]1O[C@@H]1O[C@H](C)C[C@H](N(C)C)[C@H]1OC(=O)c1cc(Cl)cc(Cl)c1	128 (≈ 144 µM)	> 256	> 256	> 128	> 128	> 256	> 256	> 256	–
CO[C@]1(C)C[C@@H](C)[C@H](OC(=O)c2cccc([N+](=O)[O-])c2)[C@H](C)CN(C)CCOC(=O)[C@H](C)C(=O)[C@H](C)[C@H]1O[C@@H]1O[C@H](C)C[C@H](N(C)C)[C@H]1OC(=O)c1cccc([N+](=O)[O-])c1	128 (≈ 152 µM)	> 256	> 256	> 128	> 128	> 256	> 256	> 256	–
CO[C@]1(C)C[C@@H](C)[C@H](OC(=O)c2ccc(C(F)(F)F)cc2)[C@H](C)CN(C)CCOC(=O)[C@H](C)C(=O)[C@H](C)[C@H]1O[C@@H]1O[C@H](C)C[C@H](N(C)C)[C@H]1OC(=O)c1ccc(C(F)(F)F)cc1	64 (≈ 72 µM)	> 256	> 256	> 128	> 128	> 256	> 256	> 256	–
CO[C@]1(C)C[C@@H](C)[C@H](OC(=O)c2cccc(C)c2)[C@H](C)CN(C)CCOC(=O)[C@H](C)C(=O)[C@H](C)[C@H]1O[C@@H]1O[C@H](C)C[C@H](N(C)C)[C@H]1OC(=O)c1cccc(C)c1	128 (≈ 164 µM)	> 256	> 256	> 128	> 128	> 256	> 256	> 256	–
CO[C@]1(C)C[C@@H](C)[C@H](OC(=O)c2ccc(F)cc2)[C@H](C)CN(C)CCOC(=O)[C@H](C)C(=O)[C@H](C)[C@H]1O[C@@H]1O[C@H](C)C[C@H](N(C)C)[C@H]1OC(=O)c1ccc(F)cc1	128 (≈ 162 µM)	> 256	> 256	> 128	> 128	> 256	> 256	> 256	–
CO[C@]1(C)C[C@@H](C)[C@H](OC(=O)c2cccc(C(F)(F)F)c2)[C@H](C)CN(C)CCOC(=O)[C@H](C)C(=O)[C@H](C)[C@H]1O[C@@H]1O[C@H](C)C[C@H](N(C)C)[C@H]1OC(=O)c1cccc(C(F)(F)F)c1	128 (≈ 144 µM)	> 256	> 256	> 128	> 128	> 256	> 256	> 256	Stable
COc1ccc(C(=O)O[C@@H]2[C@H](C)CN(C)CCOC(=O)[C@H](C)C(=O)[C@H](C)[C@@H](O[C@@H]3O[C@H](C)C[C@H](N(C)C)[C@H]3OC(=O)c3ccc(OC)cc3)[C@](C)(OC)C[C@H]2C)cc1	64 (≈ 78.7 µM)	> 256	> 256	> 128	> 128	> 256	> 256	> 256	–
CO[C@]1(C)C[C@@H](C)[C@H](OC(=O)c2ccc([N+](=O)[O-])cc2)[C@H](C)CN(C)CCOC(=O)[C@H](C)C(=O)[C@H](C)[C@H]1O[C@@H]1O[C@H](C)C[C@H](N(C)C)[C@H]1OC(=O)c1ccc([N+](=O)[O-])cc1	64 (≈ 75.9 µM)	> 256	> 256	> 128	> 128	> 256	> 256	> 256	–
CCOc1ccc(C(=O)O[C@@H]2[C@H](C)CN(C)CCOC(=O)[C@H](C)C(=O)[C@H](C)[C@@H](O[C@@H]3O[C@H](C)C[C@H](N(C)C)[C@H]3OC(=O)c3ccc(OCC)cc3)[C@](C)(OC)C[C@H]2C)cc1	128 (≈ 152 µM)	> 256	> 256	> 128	> 128	> 256	> 256	> 256	–
CO[C@]1(C)C[C@@H](C)[C@H](OC(=O)c2ccccc2Br)[C@H](C)CN(C)CCOC(=O)[C@H](C)C(=O)[C@H](C)[C@H]1O[C@@H]1O[C@H](C)C[C@H](N(C)C)[C@H]1OC(=O)c1ccccc1Br	128 (≈ 141 µM)	> 256	> 256	> 128	> 128	> 256	> 256	> 256	–
CO[C@]1(C)C[C@@H](C)[C@H](OC(=O)c2cccc(F)c2)[C@H](C)CN(C)CCOC(=O)[C@H](C)C(=O)[C@H](C)[C@H]1O[C@@H]1O[C@H](C)C[C@H](N(C)C)[C@H]1OC(=O)c1cccc(F)c1	128 (≈ 162 µM)	> 256	> 256	> 128	> 128	> 256	> 256	> 256	–
CCc1ccc(C(=O)O[C@@H]2[C@H](C)CN(C)CCOC(=O)[C@H](C)C(=O)[C@H](C)[C@@H](O[C@@H]3O[C@H](C)C[C@H](N(C)C)[C@H]3OC(=O)c3ccc(CC)cc3)[C@](C)(OC)C[C@H]2C)cc1	64 (≈ 79.1 µM)	> 256	> 256	> 128	> 128	> 256	> 256	> 256	–
CO[C@]1(C)C[C@@H](C)[C@H](OC(=O)c2cccc(Cl)c2)[C@H](C)CN(C)CCOC(=O)[C@H](C)C(=O)[C@H](C)[C@H]1O[C@@H]1O[C@H](C)C[C@H](N(C)C)[C@H]1OC(=O)c1cccc(Cl)c1	64 (≈ 77.9 µM)	> 256	> 256	> 128	> 128	> 256	> 256	> 256	–
CC[C@H]1OC(=O)[C@H](C)[C@@H](O[C@H]2C[C@@](C)(OC)[C@@H](O)[C@H](C)O2)[C@H](C)[C@@H](O[C@@H]2O[C@H](C)C[C@H](N(C)C)[C@H]2O)[C@](C)(O)C[C@@H](C)CN(C)[C@H](C)[C@@H](O)[C@]1(C)O [AZITHROMYCIN]	≤ 0.25	> 256	> 256	≤ 0.25	32 (≈ 42.7 µM)	128 (≈ 171 µM)	256 (≈ 342 µM)	> 256	–
CC[C@H]1OC(=O)[C@H](C)[C@@H](O[C@H]2C[C@@](C)(OC)[C@@H](O)[C@H](C)O2)[C@H](C)[C@@H](O[C@@H]2O[C@H](C)C[C@H](N(C)C)[C@H]2O)[C@](C)(OC)C[C@@H](C)C(=O)[C@H](C)[C@@H](O)[C@]1(C)O [CLARITHROMYCIN]	≤ 0.25	> 256	> 256	≤ 0.25	16 (≈ 21.4 µM)	256 (≈ 342 µM)	256 (≈ 342 µM)	> 256	–
